Source: PubChem BioAssay (Broad Institute)
This is a sample that favours compounds with a hit; in the whole collection about 3.1% have one here.
Cneo AK release: Cryptococcus neoformans cell lysis inducers, primary screen, AK release luminescence, single concentration; AID 651654, 2012; C. neoformans lysis, adenylate kinase release luminescence, 4 h; normalised: neutral wells 0, clomiphene wells 100; lysis activity, % at 15 µM; actives 0.2% (n = 360,000);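 active means mean lysis activity across replicates of at least 80%, whatever share of replicates individually reach that level; inactive means mean lysis activity below 80%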
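Material: C. neoformans cells | Amount: Yeast cell density of 5 × 10^6 cells/mL | Medium: Fresh YPD growth medium | Dosing: Single dose | Times: Static 4 h at 37 °C with compound, 1 h detection | Detection: AK luminescence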
miR122 inh: miR-122 Renilla sensor signal increase in Huh7, primary screen, miR-122 inhibitor project, cell-based, single point, plate reader; Huh7 miR-122 Renilla luciferase sensor, 48 h; neutral wells = 0, positive control = 100; activation (reporter increase), % at 12.5 µM; actives 0.3% (n = 340,000); AID 602342, 2012;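 active means mean replicate activation score at least 90 and every replicate individually at or above 90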;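 further: higher luciferase means less miR-122 activity so hits act as miR-122 inhibitors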
CFTR F508del cor: F508del CFTR correction, initial screen, CFBE line, single point. actives 0.36% (n = 350,000). activity (quench increase), % at 7.58 µM. CFBE cells, YFP halide quenching; stimulated with forskolin plus potentiator P3; % fluorescence drop versus neutral controls. AID 720511, 2013;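 active means mean added fluorescence quench of at least 8% versus neutral control, with both replicates also reaching 8%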;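 further: cells transiently co-express mutant CFTR-F508del with the halide-sensitive YFP; corrector assay measuring rescue of mutant channel to the surface after 24 h compound exposure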
HIV Env fusion: inhibitors of HIV-1 Env-driven cell-cell fusion, primary screen, HeLa-JRFL effector, CEM21 target cells, luciferase | inhibition, % at 12.3 µM | actives 1.1% (n = 360,000) | AID 651610, 2012;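 active means mean replicate inhibition score of at least 50 and every replicate individually at or above 50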
rRNA inh HTS: reduced GFP signal of wild-type E. coli, primary screen, bacterial rRNA inhibitor project, GFP/RFP fluorescence, OD600, single point. E. coli WT GFP vs humanized-ribosome RFP mutants, 24 h; stronger effect = lower value; DMSO median 0, no signal -100. GFP signal change (wild-type ribosome), % (no concentration beside the values). actives 1.6% (n = 350,000);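 active means significant combined selectivity score with lowered wild-type GFP, culture density cut under 30%, mutant RFP and density less affected; inactive means any of these conditions unmet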
GSIS activator: GLuc luminescence reporter in INS-1E cells, primary screen for activators of glucose-dependent secretion of insulin; AID 743287, 2014; activation, % at 16.6 µM; INS-1E GLuc reporter insulin secretion, 2-3 h; actives 0.61% (n = 370,000);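 active means lowest replicate activation of at least 40%, so every replicate reaches that level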
Of the large screens only hits and unclear results are named; the others gave an inactive call; [ ] = remark or other dose.

Cc1cccc(COCC(CC(C)C)N2CCN(C(=O)c3ccc(C(C)(C)C)cc3)CCC2=O)c1 (stereo not given)	HIV Env fusion 60
CCc1nc2c(nnn2Cc2ccc(F)cc2)c(=O)[nH]1	GSIS activator 60 (no result: CFTR F508del cor, HIV Env fusion)
Cc1cccc(N2C(=O)C(O)=C(C(=O)c3cccs3)C2c2ccc(C(C)C)cc2)n1 (stereo not given)	rRNA inh HTS -23 (no result: Cneo AK release, miR122 inh, GSIS activator)
COc1cc(/C=C/C(=O)O)cc(S(=O)(=O)Nc2ccc3cn[nH]c3c2)c1OC	CFTR F508del cor 8.8 (no result: miR122 inh)
CNC[C@H]1Oc2ccc(NC(=O)Nc3ccc4c(c3)OCO4)cc2C(=O)N([C@@H](C)CO)C[C@H]1C	none
CCCC#Cc1ccc([C@H]2[C@H]3CN(C(=O)c4ccc5c(c4)OCO5)CCCCN3[C@H]2CO)cc1	none (no result: HIV Env fusion)
COC(=O)Nc1ccc(S(=O)(=O)N2CCCc3ccccc32)cc1	HIV Env fusion 59 (no result: CFTR F508del cor, rRNA inh HTS, GSIS activator)
O=C(COC(=O)c1ccc(Br)cc1)NCc1ccccc1	none (no result: Cneo AK release, CFTR F508del cor, rRNA inh HTS)
O=C(Nc1ccccc1)ON=C1c2ccccc2-c2ccccc21	rRNA inh HTS -35.0 (no result: Cneo AK release, miR122 inh, HIV Env fusion)
Cc1cccc(C)c1NC(=S)N(Cc1ccccc1)Cc1cccs1	rRNA inh HTS -21
CC(=O)Nc1ccc(/C=C(\C#N)C(=O)NC2CCCCC2)cc1	rRNA inh HTS -26 (no result: Cneo AK release, miR122 inh)
Cc1ccc(C)c(NC(=S)N/N=C2\CCc3ccccc32)c1	rRNA inh HTS -24
COc1ccc(CC(=O)OC(C)C(=O)c2ccc(C)cc2)cc1 (stereo not given)	rRNA inh HTS -30 (no result: miR122 inh)
Cc1cc(C)cc(NS(=O)(=O)c2ccc(-c3cnc(C4CC4)o3)cc2)c1	miR122 inh 375
Cc1ccccc1S(=O)(=O)N1C[C@H](O)COC[C@H]2O[C@H](CC(=O)O)CC[C@@H]21	none
C/C=C/Cn1c(Br)nc2c1c(=O)[nH]c(=O)n2C	GSIS activator 65 (no result: HIV Env fusion)
Clc1ccc(CN(CC2CCCO2)C(c2cccs2)c2nnnn2C2CCCC2)cc1 (stereo not given)	HIV Env fusion 117 (no result: CFTR F508del cor, rRNA inh HTS)
S=C(NCCc1ccccc1)N/N=C/c1c(Cl)cccc1Cl	none (no result: Cneo AK release, miR122 inh, CFTR F508del cor, HIV Env fusion, rRNA inh HTS)
O=C(C[C@H]1CC[C@@H](NC(=O)c2cccc(F)c2)[C@@H](CO)O1)Nc1nccs1	none (no result: miR122 inh)
O=C(O)c1cc(S(=O)(=O)Nc2ccccc2Cc2ccccc2)ccc1Cl	none (no result: miR122 inh)
COCC(=O)N(C)C[C@@H]1Oc2ncc(C#Cc3ccc(OC)cc3)cc2C(=O)N([C@H](C)CO)C[C@@H]1C	none
O=C(C[C@@H]1C[C@H]2c3cc(NS(=O)(=O)c4ccc(F)cc4)ccc3O[C@H]2[C@H](CO)O1)NCc1ccc(Oc2ccccc2)cc1	miR122 inh 150[16.7 µM]
C[C@H]1CN([C@@H](C)CO)C(=O)c2ccccc2-c2ccccc2CO[C@H]1CN(C)C(=O)c1ccncc1	none (no result: miR122 inh)
O=C(N/N=C/c1cccc(O)c1)c1ccc2c(c1)OCCO2	rRNA inh HTS -21
CC1Cc2ccccc2N1C(=S)NC(=O)c1cccc(Br)c1 (stereo not given)	GSIS activator 51 (no result: Cneo AK release, miR122 inh, CFTR F508del cor, rRNA inh HTS)
O=C(C[C@H]1C[C@H]2c3cc(NC(=O)CC4CC4)ccc3O[C@H]2[C@@H](CO)O1)NCc1cccc(F)c1	none (no result: HIV Env fusion)
COc1cccc(S(=O)(=O)N[C@@H]2CC[C@H](CCNC(=O)Nc3cc(F)ccc3F)O[C@H]2CO)c1	none (no result: miR122 inh)
O=C(c1cccc(F)c1)N1CC(=O)N2[C@@H](CO)[C@@H](c3ccc(C#Cc4ccc(F)cc4)cc3)[C@@H]2C1	CFTR F508del cor 8.2 (no result: Cneo AK release, miR122 inh, HIV Env fusion)
CC(=O)Nc1ccc(N2CCOCC2)c(S(=O)(=O)Nc2ccccc2Cl)c1	none
COc1ccc(Nc2nc(C(=O)N3CCc4cc(OC)c(OC)cc4C3)cs2)cc1	rRNA inh HTS -39 (no result: Cneo AK release, miR122 inh)
CCOc1ncccc1C(=O)Nc1ccccc1F	GSIS activator 76.6
C[C@H](CO)N1C[C@H](C)[C@H](CN(C)Cc2ccc(-c3ccccc3)cc2)Oc2c(NC(=O)Nc3ccc(C(F)(F)F)cc3)cccc2C1=O	none (no result: HIV Env fusion)
CCC(=O)N(C)CCc1cc2c(c(OC)c1/C=N/NS(=O)(=O)c1ccc(C)cc1)OCO2	rRNA inh HTS -25
CCCCOc1ccc(-c2nnn(CC(=O)c3c[nH]c4ccccc34)n2)cc1	GSIS activator 94 (no result: CFTR F508del cor, rRNA inh HTS)
O=C(N[C@H]1C=C[C@@H](CC(=O)N2CCC(Cc3ccccc3)CC2)O[C@@H]1CO)c1cnccn1	none (no result: miR122 inh, HIV Env fusion)
CCOc1ccc(CCNC(=O)COC(=O)COc2ccc(C(C)=O)cc2)cc1OCC	none
COc1ccc2c3c(n(C)c2c1)[C@@H](CO)N(C(=O)CC1CC1)CC31CCN(Cc2ccncc2)CC1	none (no result: Cneo AK release, miR122 inh, HIV Env fusion)
Cc1ccc(C2CC(c3cccs3)=NN2C(=O)c2ccc(Br)o2)cc1 (stereo not given)	Cneo AK release 200 (no result: CFTR F508del cor, HIV Env fusion, rRNA inh HTS)
COc1ccc(S(=O)(=O)Nc2ccc3c(c2)CC(=O)N([C@@H](C)CO)C[C@@H](C)[C@H](CN(C)CC2CCCCC2)O3)cc1	none
CCOCCCn1c(SCC(=O)NC2CCCCC2)nc2ccccc2c1=O	GSIS activator 43
O=S(=O)(NCC1CCCO1)c1ccc(Cl)nc1 (stereo not given)	GSIS activator 44 (no result: Cneo AK release)
O=C(Nc1ccc(Cl)c(Cl)c1)Nc1nc(-c2ccccc2)cs1	GSIS activator 166 (no result: CFTR F508del cor, rRNA inh HTS)
Cn1c(=O)[nH]c(=O)c2c1nc(N1CCCCCC1)n2CC(N)=O	none (no result: miR122 inh, CFTR F508del cor, HIV Env fusion)
CC(=O)/C(=N/Nc1ccc([N+](=O)[O-])cc1)N1CCCc2ccccc21	none
CO[C@@H]1CN(C)C(=O)c2ccc(NC(=O)C3CC3)cc2OC[C@@H](C)N(Cc2cncnc2)C[C@@H]1C	none (no result: Cneo AK release, HIV Env fusion)
CCOc1ccc(/C=C(\C#N)C(=O)c2c(C)[nH]c3ccccc23)cc1OC	none
C[C@@H]1CN([C@H](C)CO)C(=O)c2cc(C#CC(C)(C)O)cnc2O[C@H]1CN(C)Cc1cncnc1	none
O=C(N/N=C/c1ccc[nH]1)c1cc(-c2cccs2)nc2ccccc12	rRNA inh HTS -24
COc1cccc(-c2ccc([C@H]3[C@@H](CO)N4C(=O)CN(C(=O)C5CCCC5)C[C@@H]34)cc2)c1	none (no result: Cneo AK release, miR122 inh)
Cc1ccc2sc(N3CCN(C(=O)c4ccc([N+](=O)[O-])o4)CC3)nc2c1C	GSIS activator 87
c1ccc(CSc2nccc(-c3ccco3)n2)cc1	rRNA inh HTS -36
N#Cc1cccc(-c2ccc3c(c2)[C@H]2[C@H](CCN2S(=O)(=O)c2ccccc2F)[C@@H](CO)N3)c1	none (no result: HIV Env fusion)
Cc1ccc(S(=O)(=O)Nc2ccc(NC(=O)c3c(F)c(F)c(F)c(F)c3F)cc2)cc1	rRNA inh HTS -25.6 (no result: Cneo AK release, miR122 inh)
CCOC(=O)c1ccc(N=Nc2c(C)[nH]n(-c3ccccc3)c2=O)cc1	none
C[C@@H]1CCCCO[C@H](CN(C)CC2CC2)[C@H](C)CN([C@H](C)CO)C(=O)c2cc(NS(=O)(=O)c3ccccc3)ccc2O1	none (no result: Cneo AK release, miR122 inh, HIV Env fusion)
Cc1ccc(N(C(=O)Cc2c[nH]c3ccccc23)C(C(=O)NC2CCCCC2)c2ccco2)cc1 (stereo not given)	HIV Env fusion 84 (no result: CFTR F508del cor, rRNA inh HTS, GSIS activator)
